The text below walks through data of ChEMBL document CHEMBL1833959, “Itraconazole side chain analogues: structure-activity relationship studies for inhibition of endothelial cell proliferation, vascular endothelial growth factor receptor 2 (VEGFR2) glycosylation, and hedgehog signaling” (2011).

Calls of active or inactive are those of the source. The rule behind the calls is not given here. Where only a bound is given, the exact number is not on record here.

For assay [1], the target named is Vascular endothelial growth factor receptor 2 (Homo sapiens) (UniProt P35968). Briefly: Inhibition of VEGFR2 glycosylation in human HUVEC cells at 2 uM after 24 hrs by Western blot analysis. It counts as cell-based. The method, boiled down:
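Pooled HUVEC (passage ≤8, EGM-2) seeded 5 × 10^4 per well, recovered overnight, then given fresh media with analogue added from 200X DMSO stocks; 24 h exposure. Cells lysed in 2X SDS sample buffer (ice 10 min, boiled 10 min), 6% SDS-PAGE, PVDF blot probed with anti-VEGFR2 and HRP anti-rabbit IgG, ECL detection.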
(In western blotting, separated proteins are transferred to a membrane and probed.)

Assay [2] is described as follows: Ratio of itraconazole IC50 to compound IC50 for antiproliferative activity against mouse Ptch+/- p53-/- medulloblastoma cells isolated from allografts in nude Harlan mouse after 96 hrs. It counts as functional, Medulloblastoma cell. The method, boiled down: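 Ptch−/+;p53−/− MB cells from nude-mouse allografts (ficoll-purified, three neurosphere passages, CD15 confirmed by flow cytometry) disaggregated and seeded in NBMedia with multiple analogue concentrations for 96 h. Cell number read by MTS-type CellTiter 96 AQueous absorbance; IC50 fitted from dose–response curves of mean corrected absorbance normalized to control, expressed relative to itraconazole.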

Assay [3] is described as follows: Inhibition of hedgehog signaling pathway in mouse Ptch+/- p53-/- medulloblastoma cells assessed as inhibition of receptor-mediated Gli1 transcriptional activity at antiproliferative IC90 concentration after 24 hrs by RT-PCR analysis relative to control.
Assay [4] relates to HUVEC. Briefly: Ratio of itraconazole IC50 to compound […] for antiangiogenic activity in human HUVEC cells assessed as inhibition of cell proliferation. In kind it is functional.
In assay [5] the test system is HUVEC. Briefly: Ratio of itraconazole IC50 to compound IC50 for antiangiogenic activity in human HUVEC cells assessed as inhibition of cell proliferation. It counts as functional.

Chain of Vascular endothelial growth factor receptor 2 (Homo sapiens) (P35968 whole entry): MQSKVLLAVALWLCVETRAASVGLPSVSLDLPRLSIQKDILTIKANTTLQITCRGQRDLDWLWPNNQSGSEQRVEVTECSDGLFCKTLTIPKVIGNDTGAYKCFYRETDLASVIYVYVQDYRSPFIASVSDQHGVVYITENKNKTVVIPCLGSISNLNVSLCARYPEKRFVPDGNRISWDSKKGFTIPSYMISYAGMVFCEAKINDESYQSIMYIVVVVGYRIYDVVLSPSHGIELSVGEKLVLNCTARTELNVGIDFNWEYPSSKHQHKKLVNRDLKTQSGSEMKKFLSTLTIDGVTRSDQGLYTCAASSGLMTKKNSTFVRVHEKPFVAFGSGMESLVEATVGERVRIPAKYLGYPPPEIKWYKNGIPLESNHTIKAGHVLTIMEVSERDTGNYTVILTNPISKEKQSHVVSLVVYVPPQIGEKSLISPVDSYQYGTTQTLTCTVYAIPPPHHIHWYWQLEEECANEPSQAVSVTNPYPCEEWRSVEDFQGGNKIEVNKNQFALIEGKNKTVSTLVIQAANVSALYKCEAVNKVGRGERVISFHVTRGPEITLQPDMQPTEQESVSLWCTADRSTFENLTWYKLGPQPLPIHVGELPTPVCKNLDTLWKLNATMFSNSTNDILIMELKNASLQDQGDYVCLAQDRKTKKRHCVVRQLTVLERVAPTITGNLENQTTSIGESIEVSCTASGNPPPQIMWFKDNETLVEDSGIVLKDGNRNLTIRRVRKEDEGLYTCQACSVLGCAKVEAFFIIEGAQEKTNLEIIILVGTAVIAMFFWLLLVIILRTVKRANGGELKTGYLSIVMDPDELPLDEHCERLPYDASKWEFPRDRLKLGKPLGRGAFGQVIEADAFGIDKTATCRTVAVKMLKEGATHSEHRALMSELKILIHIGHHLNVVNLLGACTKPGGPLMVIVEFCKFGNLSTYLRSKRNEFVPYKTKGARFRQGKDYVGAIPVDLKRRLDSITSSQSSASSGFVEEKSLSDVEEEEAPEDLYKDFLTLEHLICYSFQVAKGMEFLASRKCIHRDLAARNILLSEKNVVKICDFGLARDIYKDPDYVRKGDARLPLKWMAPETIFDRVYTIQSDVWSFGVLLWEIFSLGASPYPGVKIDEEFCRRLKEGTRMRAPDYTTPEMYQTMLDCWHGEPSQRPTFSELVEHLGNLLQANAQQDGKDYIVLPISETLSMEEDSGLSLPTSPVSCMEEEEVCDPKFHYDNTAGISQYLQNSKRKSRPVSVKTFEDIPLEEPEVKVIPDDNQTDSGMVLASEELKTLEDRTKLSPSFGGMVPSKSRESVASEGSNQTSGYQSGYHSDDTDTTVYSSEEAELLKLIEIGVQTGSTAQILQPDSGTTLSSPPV

On to `O=c1n(-c2ccc(N3CCN(c4ccc(OC[C@@H]5CO[C@@](Cn6cncn6)(c6ccc(Cl)cc6Cl)O5)cc4)CC3)cc2)cnn1CCCCCCc1ccccc1`, for which, in assay [1], the inhibition entry is “inactive”. In assay [2], the “Ratio IC50” value came out at 0.69. Moreover, the fold change (FC) in assay [3] is less than 0.15. Further, the Ratio in the assay on HUVEC [4] is listed as 1.45.
For `CC1(CCCCCCCn2ncn(-c3ccc(N4CCN(c5ccc(OC[C@@H]6CO[C@@](Cn7cncn7)(c7ccc(Cl)cc7Cl)O6)cc5)CC4)cc3)c2=O)N=N1` the same measures were “inactive”, 1.18, greater than 0.45 and 1.1.
Regarding `CCCCCCCCn1ncn(-c2ccc(N3CCN(c4ccc(OC[C@@H]5CO[C@@](Cn6cncn6)(c6ccc(Cl)cc6Cl)O5)cc4)CC3)cc2)c1=O`, the inhibition result in assay [1] is “inactive”. The “Ratio IC50” value in assay [2] is reported as 0.67. In addition, in assay [3], the fold change (FC) was less than 0.15. The Ratio with HUVEC [4] amounted to 2.24.
Turning to `CC/C=C/CCn1ncn(-c2ccc(N3CCN(c4ccc(OC[C@@H]5CO[C@@](Cn6cncn6)(c6ccc(Cl)cc6Cl)O5)cc4)CC3)cc2)c1=O`, the “Ratio IC50” value with HUVEC [5] was determined as 1.57; in assay [2] it was 0.63. The inhibition entry in assay [1] is “inactive”. Also, the fold change (FC) in assay [3] was less than 0.15.
